In ChEMBL document CHEMBL1124611, “Synthesis and antitubercular activity of N-(2-naphthyl)glycine hydrazide analogues” (J Med Chem, 1989):

Legend:
Assay type in all cases: functional, organism-based
[1] = system: Mycobacterium tuberculosis; experiment: Ability to inhibit 100%growth against Mycobacterium tuberculosis H37Rv in Youman's medium
Procedure, shortened: (§1)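 M. tuberculosis H37Rv was kept on Petrik's solid medium. A 3-mm loopful of a 14-day culture grown in Youman's medium was floated on 5.0 mL of Youman's (nonprotein) medium holding a range of compound concentrations diluted from stocks. Controls held medium or ethylene glycol. Tubes were sealed with paraffin and held at 37 °C. Growth was compared with controls weekly and scored at 21 days, in triplicate.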

[2] = system: Mycobacterium tuberculosis; experiment: Ability to inhibit 100%growth against Mycobacterium tuberculosis H37Rv in Youman's medium with 10% bovine serum
Procedure, shortened: (§2)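 H37Rv from a 14-day Youman's culture was inoculated as a loopful floated on Youman's medium with 10% (v/v) freshly prepared bovine serum. The medium held a range of compound concentrations. Controls held medium or ethylene glycol. Tubes were sealed and held at 37 °C. Growth was compared with controls and scored at 21 days.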

[3] = system: Mycobacterium tuberculosis; experiment: Ability to inhibit partial growth (50+/-10%) against Mycobacterium tuberculosis H37Rv in Youman's medium; procedure, shortened: as §1
[4] = system: Mycobacterium tuberculosis; experiment: Ability to inhibit partial growth (50+/-10%) against Mycobacterium tuberculosis H37Rv in Youman's medium with 10% bovine serum; procedure, shortened: as §2
[5] = system: Mycobacterium tuberculosis; experiment: Ability to inhibit 100%growth against Mycobacterium tuberculosis strain no: 22443 in Youman's medium.
Procedure, shortened: (§3)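 Clinical isolates (INH-resistant nos. 22443 and 312; streptomycin-resistant no. 14029) were kept on Lowenstein-Jensen or Petrik's medium, then moved to Youman's medium. 14-day cultures were inoculated into tubes holding a range of compound concentrations in Youman's medium. Controls held medium, ethylene glycol, INH and streptomycin. Tubes were sealed with paraffin and held at 37 °C for 4 weeks. Growth was compared with controls weekly and scored at 28 days, in triplicate.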

[6] = system: Mycobacterium tuberculosis; experiment: Ability to inhibit 100%growth against Mycobacterium tuberculosis strain no: 312 in Youman's medium.; procedure, shortened: as §3
[7] = system: Mycobacterium tuberculosis; experiment: Ability to inhibit partial growth (50+/-10%) against Mycobacterium tuberculosis strain no: 22443 in Youman's medium; procedure, shortened: as §3
[8] = system: Mycobacterium tuberculosis; experiment: Ability to inhibit partial growth (50+/-10%) against Mycobacterium tuberculosis strain no: 312 in Youman's medium; procedure, shortened: as §3
[9] = system: Mycobacterium tuberculosis; experiment: Ability to inhibit 100% growth against Mycobacterium tuberculosis strain no :14029; procedure, shortened: as §3
[10] = system: Mycobacterium tuberculosis; experiment: Ability to inhibit partial growth (50+/-10%) against Mycobacterium tuberculosis strain no: 14029 in Youman's medium; procedure, shortened: as §3

## CC(CC(=O)NN)Nc1ccc2ccccc2c1 (stereo unspecified)
[1]
  Concentration: 10 µg/mL
[2]
  Concentration: 100 µg/mL
[3]
  Concentration: 5 µg/mL
[4]
  Concentration: 50 µg/mL

## CN(CC(=O)N/N=C/c1ccncc1)c1ccc2ccccc2c1
[1]
  Concentration: 10 µg/mL
[2]
  Concentration: 100 µg/mL
[3]
  Concentration: 1 µg/mL
[4]
  Concentration: 10 µg/mL

## CC(Nc1ccc2ccccc2c1)C(=O)NN (stereo unspecified)
[1]
  Concentration: 1 µg/mL
[2]
  Concentration: 50 µg/mL
[3]
  Concentration: 0.5 µg/mL
[4]
  Concentration: 10 µg/mL

## NNC(=O)CNc1ccc2ccccc2c1
[1]
  Concentration: 1 µg/mL
[2]
  Concentration: 50 µg/mL
[3]
  Concentration: 0.5 µg/mL
[4]
  Concentration: 10 µg/mL

## O=C(O)CNc1ccc2ccccc2c1
[1]
  Concentration: 1000 µg/mL
[3]
  Concentration: 100 µg/mL

## NNC(=O)c1ccncc1
[1]
  Concentration: 1 µg/mL
[2]
  Concentration: 1 µg/mL
[5]
  Concentration: 150 µg/mL
[6]
  Concentration: 100 µg/mL
[3]
  Concentration: 0.1 µg/mL
[4]
  Concentration: 0.5 µg/mL
[7]
  Concentration: 100 µg/mL
[8]
  Concentration: 50 µg/mL

## COc1ccc2cc(NC(C)C(=O)NN)ccc2c1 (stereo unspecified)
[1]
  Concentration: 50 µg/mL
[2]
  Concentration: 100 µg/mL
[3]
  Concentration: 10 µg/mL
[4]
  Concentration: 50 µg/mL

## O=C(CNc1ccc2ccccc2c1)N/N=C/c1ccncc1
[1]
  Concentration: 1 µg/mL
[2]
  Concentration: 100 µg/mL
[3]
  Concentration: 0.5 µg/mL
[4]
  Concentration: 10 µg/mL

## CN[C@@H]1[C@H](O[C@H]2[C@H](O[C@H]3[C@H](O)[C@@H](O)[C@H](N=C(N)N)[C@@H](O)[C@@H]3N=C(N)N)O[C@@H](C)[C@]2(O)C=O)O[C@@H](CO)[C@H](O)[C@H]1O
[9]
  Concentration: 2500 µg/mL
[10]
  Concentration: 1000 µg/mL

## COc1ccc2cc(NCC(=O)NN)ccc2c1
[1]
  Concentration: 10 µg/mL
[2]
  Concentration: 50 µg/mL
[3]
  Concentration: 5 µg/mL
[4]
  Concentration: 10 µg/mL

## CC(CC(=O)NN)Nc1ccc2ncccc2c1 (stereo unspecified)
[1]
  Concentration: 100 µg/mL
[2]
  Concentration: 150 µg/mL
[3]
  Concentration: 50 µg/mL
[4]
  Concentration: 100 µg/mL

## CN(CC(=O)NN)c1ccc2ccccc2c1
[1]
  Concentration: 10 µg/mL
[2]
  Concentration: 50 µg/mL
[3]
  Concentration: 2 µg/mL
[4]
  Concentration: 10 µg/mL

## NNC(=O)CNc1ccc2ncccc2c1
[1]
  Concentration: 100 µg/mL
[2]
  Concentration: 100 µg/mL
[3]
  Concentration: 25 µg/mL
[4]
  Concentration: 50 µg/mL

## O=C(O)CNc1ccc2ncccc2c1
[1]
  Concentration: 100 µg/mL
[2]
  Concentration: 100 µg/mL
[3]
  Concentration: 10 µg/mL
[4]
  Concentration: 50 µg/mL
